SENP1 FRET inh – inhibitors of human SENP1 SUMO protease catalytic domain; Q9P0U3; recombinant SENP1 catalytic domain, CyPet-SUMO1-YPet FRET cleavage; inhibition, % at 10 µM; hit rate 0.21% among 360,000; AID 624204;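 active means inhibition at least 30% at 10 µM, raw YFP signal under a set limit, fluorescence ratio 0.5 to 1.5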;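 further: 0% = enzyme with DMSO and 100% = no enzyme wells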
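Compound: 10 µM single point, 0.5% DMSO; Test system: hSENP1 catalytic domain, recombinant; Timing: 50 min reaction at room temperature; Technique: FRET, CFP and YFP emission; Control set: no-enzyme wells low, DMSO-plus-enzyme wells high control.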
SENP8 block-1 – blocks the human protease SENP8 | Q96LD8 | purified SENP8, Z-RLRGG-aminoluciferin cleavage, luminescence | inhibition, % at 10 µM | hit rate 1.2% among 330,000 | AID 2540; in the data active means inhibition above about 50%
Target sequence (Q96LD8 whole entry, looked up): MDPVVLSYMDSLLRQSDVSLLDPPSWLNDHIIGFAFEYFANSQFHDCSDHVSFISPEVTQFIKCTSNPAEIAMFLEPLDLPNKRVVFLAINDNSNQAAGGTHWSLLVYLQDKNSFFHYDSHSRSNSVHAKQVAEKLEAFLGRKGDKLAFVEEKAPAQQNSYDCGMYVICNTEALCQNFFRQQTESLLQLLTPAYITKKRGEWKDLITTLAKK
Platelet DG rel – platelet dense granule release activity; human platelet-rich plasma, SFLLRN dense granule ATP release, luminescence; inhibition, %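 (compounds screened at 7.5 µM in platelet-rich plasma)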; hit rate 0.22% among 300,000;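 active means mean replicate score, as percent of positive control, at or above 50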
SENP7 inh – inhibitors of human SENP7 protease; Q9BQF6; hit rate 1.5% among 330,000; inhibition, % at 5 µM; recombinant SENP7, Z-RLRGG-aminoluciferin luminescence, 40 min;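 active means inhibition above about 50% at the single test dose, limit read from the data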;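 further: plate controls were DMSO with enzyme for no effect and no enzyme buffer wells for full effect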
SENP6 block – inhibitors of human SENP6 protease; inhibition, % at 10 µM; Recombinant SENP6 catalytic domain, aminoluciferin luminescence; Q9GZR1; hit rate 1.8% among 330,000;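 active means inhibition above about 50% at the single tested dose, limit read from the data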;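 further: plate controls were DMSO wells with enzyme for no effect and DMSO wells lacking enzyme for full effect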
Target sequence (Q9GZR1 628-1112 limits assumed): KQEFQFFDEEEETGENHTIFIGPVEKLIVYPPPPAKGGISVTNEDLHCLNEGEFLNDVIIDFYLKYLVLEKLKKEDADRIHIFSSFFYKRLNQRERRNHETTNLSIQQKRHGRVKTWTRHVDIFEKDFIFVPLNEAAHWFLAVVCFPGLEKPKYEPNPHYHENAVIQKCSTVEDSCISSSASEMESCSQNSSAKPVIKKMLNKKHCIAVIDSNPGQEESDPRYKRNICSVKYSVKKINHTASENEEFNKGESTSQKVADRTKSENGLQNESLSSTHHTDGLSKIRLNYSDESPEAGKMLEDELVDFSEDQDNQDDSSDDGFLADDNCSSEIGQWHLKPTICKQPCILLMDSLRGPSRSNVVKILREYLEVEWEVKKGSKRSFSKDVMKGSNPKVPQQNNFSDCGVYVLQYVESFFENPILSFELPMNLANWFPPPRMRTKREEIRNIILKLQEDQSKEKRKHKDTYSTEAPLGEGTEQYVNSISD
SENP8 block-2 – blocks human SENP8 cleavage of Nedd8 substrate | inhibition, % at 20 µM | Q96LD8 | hit rate 0.64% among 360,000 | recombinant SENP8, Nedd8 substrate fluorescence | AID 602440; in the data active means inhibition mostly above about 40%, no sharp cut-off; inactive means mostly below about 27%
* marks the source's active call; other numbers are inactive results; . = not tested or not shown. Compounds with a hit are over-represented: about 2.6% of the library has one in this group of screens.

SMILES	SENP1 FRET inh	SENP8 block-1	Platelet DG rel	SENP7 inh	SENP6 block	SENP8 block-2
COc1ccc(CC(=O)NNS(=O)(=O)c2cccc([N+](=O)[O-])c2)cc1OC	4.4	2.7	2.6	-4.8	-6.9	13.9
Cc1ccc(C(=O)c2ccc(C)cc2)cc1	1.1	-10.6	-36.6	8.3	-25.2	12.5
COc1c2c(c(OC)c3ccccc13)[C@]1(OC2)O[C@H](CCO)C[C@H](O)[C@H]1O	1.5	.	.	.	.	-11.1
O=C(/C=C/c1ccc(OC(F)F)cc1)Nc1cccc(S(=O)(=O)NC2=NCCCCC2)c1	-0.4	-3.1	20.4	-3.4	-2.9	-7.5
CCN(CC)c1ccc(C2=NNC(=O)CC2C)cc1[N+](=O)[O-] (stereo not drawn)	2.3	-6.6	55.1*	-6.4	-11.4	29.1
CCOC(=O)c1c(C)c(-c2ccccc2)n(CC(=O)N2CCCC2)c1C	2.3	-12.8	55.7*	16.6	-6.4	6.9
Oc1ccc(/C=N/NC(=S)Nc2cccnc2)c(O)c1O	-10.9	.	7.9	.	.	56.4*
O=C(N/N=C/c1ccc(O)c(O)c1O)/C(=C/c1ccc([N+](=O)[O-])cc1)NC(=O)c1ccccc1	3.8	0.3	3.3	2.2	17.7	71.9*
CN(Cc1cn(Cc2cccc(Cl)c2)nn1)C1CN(Cc2cn(Cc3cccc(Cl)c3)nn2)S(=O)(=O)C1 (stereo not drawn)	-0.9	.	.	.	.	20.3
CN(C)c1ccc(CNc2nc3ccccc3s2)cc1	.	53.6*	15.0	95.2*	81.7*	.
Cc1ccc(-c2cn(-c3ccccc3)c(=S)[nH]2)cc1C	-0.1	65.9*	-1.4	86.5*	80.7*	11.8
COc1cc(NS(=O)(=O)c2ccc(C)cc2)c2c(c1N)C(=O)c1ccccc1C2=O	18.0	.	.	.	.	41.4*
Cc1cccc(C)c1NC(=O)C1C(c2ccc3c(c2)OCO3)=Nc2ccccc2N1C(=O)c1cccc2ccccc12 (stereo not drawn)	2.4	.	.	.	.	-72.4
Nc1cc(N)cc(-c2nc3ccccc3o2)c1	-13.7	2.8	3.1	5.1	7.9	-409.8
Cc1ccc(-c2ccc(/C=N/NC(=O)c3ccccc3O)o2)cc1	.	27.1	-3.5	53.5*	57.9*	.
CCOC(=O)C(C)Sc1nc(-c2cccs2)ccc1C#N (stereo not drawn)	-19.4	9.2	-8.7	-0.8	-11.1	-286.0
C=CCn1c(C)cc(C2=NNC(=NC(C)(C)C)SC2)c1C	-4.3	51.0*	-2.1	9.3	82.8*	-3.5
CC1CCN(c2nc3ccc(C(=O)NCCCN4CCCCC4)cc3s2)CC1	1.2	-3.6	4.6	-2.8	0.3	-1.1
Fc1ccc(-n2nnc(-c3ccccc3Cl)n2)cc1	-3.4	-3.2	10.4	1.8	1.0	-0.9
NC(=O)CC(NC(=O)c1ccc(Br)cc1)c1ccc(N2CCCCCCC2)c([N+](=O)[O-])c1 (stereo not drawn)	2.9	-2.8	9.7	0.1	-21.6	28.0
CCN(CC)S(=O)(=O)c1cccc(NC(=O)COC(=O)/C=C/c2cccs2)c1	6.0	-4.3	9.1	-0.7	-3.5	18.0
CCC(C)C(=O)N1c2ccccc2C(=C2SC(C(=O)OC)=C(C(=O)OC)S2)C(=S)C1(C)C (stereo not drawn)	4.0	-4.7	.	4.1	-12.5	55.6*
CCOc1ccc(-c2csc(NC(=O)c3ccco3)n2)cc1	-4.6	20.0	3.6	32.5	45.5	-34.5
O=C(Cn1ccccc1=S)c1ccc(Cl)c(Cl)c1	2.0	-11.3	-0.8	-4.9	-8.5	15.3
CCS(=O)(=O)C1=NN2C(=N)/C(=C\c3ccc(OC(=O)c4ccco4)c(OC)c3)C(=O)N=C2S1	-59.6	53.2*	-2.1	-0.8	3.6	-29.7
SMILES	SENP1 FRET inh	SENP8 block-1	Platelet DG rel	SENP7 inh	SENP6 block	SENP8 block-2
C/C(=N\Nc1nccnc1Cl)c1ccc(Br)cc1	-1.6	1.3	16.6	1.5	-9.6	-29.2
O=C1C=C(NCCc2cc(Br)c(O)c(Br)c2)C(=O)c2ncccc21	3.7	.	.	.	.	115.7*
Cc1cccc(NC(=O)c2ccco2)c1C	0.5	-7.5	6.6	9.9	-8.1	11.9
Oc1ccc2ccccc2c1N=Nc1ccccn1	10.8	15.0	-3.6	-4.7	22.6	41.4*
CC(=O)N(/N=C1\Sc2ccccc2C1=O)c1ccccc1	7.1	.	.	.	.	73.8*
COc1cc(/C=C2/S/C(=N/S(=O)(=O)Cc3ccccc3)NC2=O)c([N+](=O)[O-])cc1OC	11.2	1.7	-0.9	5.8	9.4	41.8*
O=C1c2cccc(O)c2C(=O)c2c(O)cccc21	.	0.7	7.0	11.6	7.5	.
COc1ccccc1C(=O)Nc1nc2ccccc2[nH]1	1.0	96.7*	57.2*	101.3*	97.9*	-23.4
COc1cc(/C=C2/SC(=S)N(Cc3ccccc3)C2=O)cc(Cl)c1O	83.7	.	6.8	.	.	46.3*
Cc1cccn2c(=O)c(C(=O)NCCCN3CC(C)CC(C)C3)c(O)nc12 (stereo not drawn)	2.9	1.7	21.6	-4.2	-4.7	-332.2
CCOC(=O)c1[nH]cnc1N=Nc1c(O)ccc2ccccc12	61.8*	.	6.1	.	.	9.7
COCCN=c1scc(-c2ccco2)n1/N=C/c1ccc(O)c(O)c1O	13.9	-2.8	.	-1.9	-36.6	35.9
COc1cccc(C(C)NC(=O)Nc2cccc(C(F)(F)F)c2)c1 (stereo not drawn)	9.8	-1.0	0.7	3.2	-14.4	11.1
O=C1C=C(N2CCN(c3ccccn3)CC2)C(=O)c2c(O)ccc(O)c21	2.4	.	.	.	.	76.3*
Cc1ccc(S(=O)(=O)NC2=C(N3CCN(Cc4ccccc4)CC3)C(=O)c3ccccc3C2=O)cc1	-10.7	-5.9	-3.6	-2.1	5.5	39.3*
COC1=C(c2ccccc2)C(=O)c2ccccc2C1=O	13.0	3.0	2.3	12.7	28.4	91.9*
N/C(=N\OC(=O)c1ccccc1[N+](=O)[O-])c1cccnc1	-36.8	-4.6	6.3	-4.7	-9.6	24.7
COc1ccccc1C(=O)Nc1ccc(C2=NNC(=O)CC2C)cc1 (stereo not drawn)	-0.1	-11.3	87.6*	-0.1	-8.1	-88.6
Cc1ccc(NS(=O)(=O)c2cccc(C(=O)NCC3CCCO3)c2)cc1 (stereo not drawn)	0.8	-3.8	-8.0	5.5	-18.1	18.2
CC(C)(C)C(=O)Nc1ccccc1C(=O)NCCC(=O)Nc1ccccc1	2.6	-0.5	1.0	1.7	4.9	-13.6
Cc1ccsc1C(=O)Nc1ccc(F)c([N+](=O)[O-])c1	3.3	53.3*	-1.2	71.3*	76.9*	8.7
Cc1nc2sccn2c(=O)c1S(=O)(=O)N1CCN(c2cccc(Cl)c2)CC1	-1.1	-7.8	54.4*	11.8	-14.5	6.9
CCCCN1/C(=C/c2ccc3ccccc3[n+]2CC)Sc2ccccc21	70.1*	-0.5	-6.8	8.0	3.2	12.3
CCCCNC(=O)c1sc(=S)n2c1[nH]c(=O)c1ccc(C(=O)NCCc3ccc(OC)c(OC)c3)cc12	44.6*	4.0	18.2	3.1	8.8	7.4
O=C1C(Nc2ccc(O)cc2)=C/C(=N/S(=O)(=O)c2cccs2)c2ccccc21	-0.6	.	-1.3	.	.	82.6*

Screens from PubChem BioAssay.
